{"data": "Assay results gathered from unrelated publications", "effect on": "cell growth or viability", "note": "Lines come from different studies, so protocols differ."}
{"Compound": "COc1ccc2occ(/C=C/c3cc(OC)c(OC)c(OC)c3)c(=O)c2c1", "cell line": "HSC-2", "test": "MTT", "conditions": "7 h", "quantity": "CC50", "result": "20000 nM"}
{"Compound": "COc1ccc(NC(=O)c2c(Nc3ccccc3)sc(C(=O)NN=Cc3ccc(C)cc3)c2NC(C)=O)cc1", "cell line": "HCT-116", "test": "SRB", "conditions": "100 µM, 48 h", "quantity": "viability", "result": "76.1%"}
{"Compound": "CCn1cc(C#Cc2cc(C(=O)NCc3ccsc3)ccc2C)c2c(N)ncnc21", "cell line": "32D", "quantity": "GI50", "result": "23.3 nM"}
{"Compound": "c1ccc(-c2ccc(CNCC3(N4CCCC4)COC3)s2)cc1", "cell line": "U-87 MG", "conditions": "30 µM, 48 h", "quantity": "viability", "result": "55.6%"}
{"Compound": "Cc1ccc(C(=O)NCc2ccsc2)cc1C#Cc1cn(CCN(C)C)c2ncnc(N)c12", "cell line": "32D", "quantity": "GI50", "result": "> 1000 nM"}
{"Compound": "COc1ccc(NC(=O)c2c(Nc3ccccc3)sc(C#N)c2NC(=O)CNc2ccc(C)cc2)cc1", "cell line": "HCT-116", "test": "SRB", "conditions": "10 nM, 48 h", "quantity": "viability", "result": "92.4%"}
{"Compound": "CCCCCCCCCCCCCCCCOP(=O)([O-])OCC[N+](C)(C)C", "cell line": "DH82", "test": "MTS", "conditions": "20 µM, 24 h", "quantity": "inhibition", "result": "43.9%"}
{"Compound": "COc1ccc(NC(=O)c2c(Nc3ccccc3)sc(C#N)c2NC(=O)CNc2ccc(Br)cc2)cc1", "cell line": "HCT-116", "test": "SRB", "conditions": "0.1 µM, 48 h", "quantity": "viability", "result": "80.6%"}
{"Compound": "Cc1cccc2cc(CNCC3(N4CCCC4)COC3)cnc12", "cell line": "U-87 MG", "conditions": "30 µM, 48 h", "quantity": "viability", "result": "97.7%"}
{"Compound": "CC(C)Cc1nn(C)c(=O)c2c(SCCCO)n(Cc3ccc(NCCCCCN)nc3)cc12", "cell line": "Raji", "test": "MTT", "conditions": "96 h", "quantity": "EC50", "result": "520 nM"}
{"Compound": "CCc1ncn(CC(c2c[nH]c3ccc(C)cc23)c2c[nH]c3ccc(C)cc23)c1C(=O)OC", "cell line": "DH82", "test": "MTS", "conditions": "20 µM, 24 h", "quantity": "inhibition", "result": "6.1%"}
{"Compound": "COc1ccc2occ(/C=C/c3ccc(O)cc3)c(=O)c2c1", "cell line": "HSC-2", "test": "MTT", "conditions": "6.7 h", "quantity": "CC50", "result": "9500 nM"}
{"Compound": "COc1ccc(-c2ccc(-c3ccc(C(=N)N)nc3)s2)cc1", "cell line": "EKVX", "test": "SRB", "quantity": "GI50", "result": "1700 nM"}
{"Compound": "Cc1ccc(C(=O)NCc2ccsc2)cc1C#Cc1cn(C2CCC2)c2ncnc(N)c12", "cell line": "32D", "quantity": "GI50", "result": "> 1000 nM"}
{"Compound": "COc1ccc(NC(=O)c2c(Nc3ccccc3)sc(C#N)c2NC(=O)CNc2ccccc2)cc1", "cell line": "HCT-116", "test": "SRB", "conditions": "10 µM, 48 h", "quantity": "viability", "result": "87.2%"}
{"Compound": "COc1cccc(Oc2ccccc2NC(=O)CNC(=O)c2cccc3ccccc23)c1", "cell line": "EKVX", "test": "SRB", "conditions": "48 h", "quantity": "GI50", "result": "1290 nM"}
{"Compound": "COc1ccc(C=NNC(=O)c2sc(Nc3ccccc3)c(C(=O)Nc3ccc(OC)cc3)c2NC(C)=O)cc1", "cell line": "HCT-116", "test": "SRB", "conditions": "1 µM, 48 h", "quantity": "viability", "result": "59.4%"}
{"Compound": "COc1ccc(/C=C/c2coc3ccc(OC)cc3c2=O)cc1", "cell line": "HSC-2", "test": "MTT", "conditions": "23 h", "quantity": "CC50", "result": "2600 nM"}
{"Compound": "COc1ccc(NC(=O)c2c(Nc3ccccc3)sc(C#N)c2NC(=O)CNc2ccccc2[N+](=O)[O-])cc1", "cell line": "HCT-116", "test": "SRB", "conditions": "10 µM, 48 h", "quantity": "viability", "result": "72.7%"}
{"Compound": "Cn1nnc2c(C(N)=O)ncn2c1=O", "cell line": "KATO3", "quantity": "EC50", "result": "592000 nM"}
{"Compound": "Clc1ccccc1-c1ccc(CNCC2(N3CCCC3)COC2)o1", "cell line": "U-87 MG", "conditions": "30 µM, 48 h", "quantity": "viability", "result": "63.6%"}
{"Compound": "C=CC(=O)N1CCC[C@@H](n2nc(-c3ccc(Oc4ccccc4)cc3)c3c(N)ncnc32)C1", "cell line": "DOHH-2", "test": "ATP luminescence", "conditions": "72 h", "quantity": "GI50", "result": "17000 nM"}
{"Compound": "CCOC(=O)c1c(C)ncn1CC(c1cn(C)c2ccc([N+](=O)[O-])cc12)c1cn(C)c2ccc([N+](=O)[O-])cc12", "cell line": "DH82", "test": "MTS", "conditions": "20 µM, 24 h", "quantity": "inhibition", "result": "20.5%"}
{"Compound": "CC(C)Cc1nn(C)c(=O)c2c(SCCCO)n(Cc3cnc(Cl)c4ccccc34)cc12", "cell line": "Raji", "test": "MTT", "conditions": "96 h", "quantity": "EC50", "result": "60 nM"}
{"Compound": "COc1ccc(NC(=O)c2c(Nc3ccccc3)sc(C(=O)NN=Cc3ccccc3)c2NC(C)=O)cc1", "cell line": "HCT-116", "test": "SRB", "conditions": "1 µM, 48 h", "quantity": "viability", "result": "77.3%"}
{"Compound": "Cc1cn(CC(c2cn(C)c3ccccc23)c2cn(C)c3ccccc23)nn1", "cell line": "DH82", "test": "MTS", "conditions": "20 µM, 24 h", "quantity": "inhibition", "result": "17.9%"}
{"Compound": "CC(C)Cc1nn(C)c(=O)c2c(SCCCO)n(Cc3ccc(Cl)nc3)cc12", "cell line": "Raji", "test": "MTT", "conditions": "96 h", "quantity": "EC50", "result": "1000 nM"}
{"Compound": "COc1ccc(NC(=O)c2c(Nc3ccccc3)sc(C#N)c2NC(=O)CNc2ccccc2Cl)cc1", "cell line": "HCT-116", "test": "SRB", "conditions": "10 nM, 48 h", "quantity": "viability", "result": "87.7%"}
{"Compound": "COc1cc(-c2ccc(-c3ccc(C(=N)N)nc3)s2)cc(OC)c1OC", "cell line": "EKVX", "test": "SRB", "quantity": "GI50", "result": "5190 nM"}
